In brackets after ≈: the same amount, converted by molar mass.
Legend:
[1] = tested on: L6; test: Cytotoxicity against rat L6 cells after 72 hrs by alamar blue assay; assay type: cell-based; conditions: L6, 72 h
Procedure, shortened: (§1)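 In vitro screens of parasites and host cells: T. b. rhodesiense STIB900 trypomastigotes, T. cruzi Tulahuen C4 intracellular amastigotes, L. donovani MHOM-ET-67/L82 axenic amastigotes, P. falciparum K1 erythrocytic stage, and L6 rat skeletal myoblasts […] for toxicity. […] Values are means of two independent determinations.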

[2] = tested on: Trypanosoma brucei rhodesiense; test: Antitrypanosomal activity against trypomastigotes of Trypanosoma brucei rhodesiense […] after 72 hrs by alamar blue assay; assay type: functional, organism-based; conditions: STIB 900, L6, 72 h; procedure, shortened: as §1
[3] = tested on: Leishmania donovani; test: Antileishmanial activity against axenic amastigote stage of Leishmania donovani […] after 72 hrs by alamar blue assay; assay type: functional, organism-based; conditions: MHOM/ET/67/L82, L6, 72 h
Procedure, shortened: (§2)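 In vitro screens of parasites and host cells: T. b. rhodesiense STIB900 trypomastigotes, T. cruzi Tulahuen C4 intracellular amastigotes, L. donovani MHOM-ET-67/L82 axenic amastigotes, P. falciparum K1 erythrocytic stage, and L6 rat skeletal myoblasts […] for toxicity. Values are means of two independent determinations.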

[4] = tested on: Trypanosoma cruzi; test: Antitrypanosomal activity against intracellular amastigote stage of Trypanosoma cruzi Tulahuen C2C4 infected in rat L6 cells after 96 hrs by spectrophotometric analysis; assay type: functional, organism-based; conditions: Tulahuen C2C4, L6, 96 h; procedure, shortened: as §2
[5] = tested on: Plasmodium falciparum; test: Antimalarial activity against chloroquine and pyrimethamine-resistant Plasmodium falciparum […] assessed as [3H]-hypoxanthine incorporation after 48 hrs by liquid scintillation counting; assay type: functional, organism-based; procedure, shortened: as §1
[6] = Selectivity index, ratio of IC50 for rat L6 cells to IC50 for chloroquine and pyrimethamine-resistant Plasmodium falciparum K1; assay type: toxicity, cell-based; conditions: read-out: Ratio IC50
Procedure, shortened: (§3)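 Selectivity index is calculated as the L6 myoblast IC50 divided by the IC50 against the respective parasite. Both IC50s are in µg/mL and are means of two independent determinations.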

[7] = Selectivity index, ratio of IC50 for rat L6 cells to IC50 for trypomastigotes of Trypanosoma brucei rhodesiense STIB 900; assay type: toxicity, cell-based; conditions: read-out: Ratio IC50; procedure, shortened: as §3
[8] = Selectivity index, ratio of IC50 for rat L6 cells to IC50 for intracellular amastigote stage of Trypanosoma cruzi Tulahuen C2C4; assay type: toxicity, cell-based; conditions: read-out: Ratio IC50; procedure, shortened: as §3
[9] = Selectivity index, ratio of IC50 for rat L6 cells to IC50 for axenic amastigote stage of Leishmania donovani MHOM/ET/67/L82; assay type: toxicity, cell-based; conditions: read-out: Ratio IC50; procedure, shortened: as §3

## O=C(NC(=O)c1ccccc1O)c1ccc(C(F)(F)F)cc1
[1]
  IC50: 13 µg/mL (≈ 42 µM)
[2]
  IC50: 70 µg/mL (≈ 226 µM)
[3]
  IC50: 0.57 µg/mL (≈ 1.84 µM)
[4]
  IC50: 50 µg/mL (≈ 162 µM)
[5]
  IC50: 3.8 µg/mL (≈ 12.3 µM)

## Cc1ccc(C(=O)NC(=O)c2ccccc2O)cc1
[6]
  selectivity ratio: 33
[1]
  IC50: 46 µg/mL (≈ 180 µM)
[2]
  IC50: > 100 µg/mL
[7]
  selectivity ratio: < 0.46
[3]
  IC50: 3.2 µg/mL (≈ 12.5 µM)
[4]
  IC50: 38 µg/mL (≈ 149 µM)
[8]
  selectivity ratio: 1.2
[5]
  IC50: 1.4 µg/mL (≈ 5.48 µM)
[9]
  selectivity ratio: 14

## CC(C)c1ccc(C(=O)NC(=O)c2ccccc2O)cc1
[6]
  selectivity ratio: 12
[1]
  IC50: 19 µg/mL (≈ 67.1 µM)
[2]
  IC50: 65 µg/mL (≈ 229 µM)
[7]
  selectivity ratio: 0.29
[3]
  IC50: 1.3 µg/mL (≈ 4.59 µM)
[4]
  IC50: 2 µg/mL (≈ 7.06 µM)
[8]
  selectivity ratio: 9.5
[5]
  IC50: 1.5 µg/mL (≈ 5.29 µM)
[9]
  selectivity ratio: 14

## Nc1ccc(C(=O)NC(=O)c2ccccc2O)cc1
[6]
  selectivity ratio: 10
[1]
  IC50: 39 µg/mL (≈ 152 µM)
[2]
  IC50: 46 µg/mL (≈ 180 µM)
[7]
  selectivity ratio: 0.84
[3]
  IC50: 7.8 µg/mL (≈ 30.4 µM)
[4]
  IC50: 40 µg/mL (≈ 156 µM)
[8]
  selectivity ratio: 0.98
[5]
  IC50: 3.9 µg/mL (≈ 15.2 µM)
[9]
  selectivity ratio: 5

## COC(=O)CCC(=O)Nc1ccc(C(=O)NC(=O)c2ccccc2O)cc1
[6]
  selectivity ratio: > 2.4
[1]
  IC50: > 50 µg/mL
[2]
  IC50: > 50 µg/mL
[3]
  IC50: 22 µg/mL (≈ 59.4 µM)
[4]
  IC50: > 50 µg/mL
[5]
  IC50: 21 µg/mL (≈ 56.7 µM)
[9]
  selectivity ratio: > 2.3

## CC(C)(C)c1ccc(C(=O)NC(=O)c2ccccc2O)cc1
[6]
  selectivity ratio: 80
[1]
  IC50: 2.3 µg/mL (≈ 7.73 µM)
[2]
  IC50: 61 µg/mL (≈ 205 µM)
[7]
  selectivity ratio: 0.038
[3]
  IC50: 0.14 µg/mL (≈ 0.471 µM)
[4]
  IC50: 6 µg/mL (≈ 20.2 µM)
[8]
  selectivity ratio: 0.38
[5]
  IC50: 0.029 µg/mL (≈ 0.0975 µM)
[9]
  selectivity ratio: 17

## O=C(NC(=O)c1ccccc1O)c1ccc(-c2ccccc2)cc1
[6]
  selectivity ratio: > 26
[1]
  IC50: > 100 µg/mL
[2]
  IC50: 87 µg/mL (≈ 274 µM)
[7]
  selectivity ratio: > 1.2
[3]
  IC50: 7.4 µg/mL (≈ 23.3 µM)
[4]
  IC50: 7.7 µg/mL (≈ 24.3 µM)
[8]
  selectivity ratio: > 13
[5]
  IC50: 3.9 µg/mL (≈ 12.3 µM)
[9]
  selectivity ratio: > 14

## O=C(NC(=O)c1ccccc1O)c1ccc(F)cc1
[6]
  selectivity ratio: 25
[1]
  IC50: 38 µg/mL (≈ 147 µM)
[2]
  IC50: 64 µg/mL (≈ 247 µM)
[7]
  selectivity ratio: 0.6
[3]
  IC50: 1.6 µg/mL (≈ 6.17 µM)
[4]
  IC50: 51 µg/mL (≈ 197 µM)
[8]
  selectivity ratio: 0.75
[5]
  IC50: 1.5 µg/mL (≈ 5.79 µM)
[9]
  selectivity ratio: 23

## O=C(NC(=O)c1ccccc1O)c1ccc(OC(F)(F)F)cc1
[1]
  IC50: 84 µg/mL (≈ 258 µM)
[2]
  IC50: 65 µg/mL (≈ 200 µM)
[3]
  IC50: 5.3 µg/mL (≈ 16.3 µM)
[4]
  IC50: 72 µg/mL (≈ 221 µM)
[5]
  IC50: 22 µg/mL (≈ 67.6 µM)

## N#Cc1ccc(C(=O)NC(=O)c2ccccc2O)cc1
[6]
  selectivity ratio: 3.9
[1]
  IC50: 55 µg/mL (≈ 207 µM)
[2]
  IC50: > 100 µg/mL
[7]
  selectivity ratio: < 0.55
[3]
  IC50: 12 µg/mL (≈ 45.1 µM)
[4]
  IC50: 100 µg/mL (≈ 376 µM)
[8]
  selectivity ratio: 0.55
[5]
  IC50: 14 µg/mL (≈ 52.6 µM)
[9]
  selectivity ratio: 4.7

## CS(=O)(=O)c1ccc(C(=O)NC(=O)c2ccccc2O)cc1
[6]
  selectivity ratio: > 2.7
[1]
  IC50: > 100 µg/mL
[2]
  IC50: > 100 µg/mL
[3]
  IC50: > 100 µg/mL
[4]
  IC50: 51 µg/mL (≈ 160 µM)
[8]
  selectivity ratio: > 2
[5]
  IC50: 38 µg/mL (≈ 119 µM)

## O=C(NC(=O)c1ccccc1O)c1ccc([N+](=O)[O-])cc1
[6]
  selectivity ratio: 2.4
[1]
  IC50: 53 µg/mL (≈ 185 µM)
[2]
  IC50: > 100 µg/mL
[7]
  selectivity ratio: < 0.53
[3]
  IC50: 11 µg/mL (≈ 38.4 µM)
[4]
  IC50: 56 µg/mL (≈ 196 µM)
[8]
  selectivity ratio: 0.94
[5]
  IC50: 22 µg/mL (≈ 76.9 µM)
[9]
  selectivity ratio: 4.9

## COC(=O)c1ccc(C(=O)NC(=O)c2ccccc2O)cc1
[6]
  selectivity ratio: 14
[1]
  IC50: 42 µg/mL (≈ 140 µM)
[2]
  IC50: > 50 µg/mL
[7]
  selectivity ratio: < 0.83
[3]
  IC50: > 50 µg/mL
[4]
  IC50: 20 µg/mL (≈ 66.8 µM)
[8]
  selectivity ratio: 2.1
[5]
  IC50: 2.9 µg/mL (≈ 9.69 µM)
[9]
  selectivity ratio: < 0.83

## COc1ccc(C(=O)NC(=O)c2ccccc2O)cc1
[6]
  selectivity ratio: 24
[1]
  IC50: 39 µg/mL (≈ 144 µM)
[2]
  IC50: 50 µg/mL (≈ 184 µM)
[7]
  selectivity ratio: 0.78
[3]
  IC50: 1.7 µg/mL (≈ 6.27 µM)
[4]
  IC50: 31 µg/mL (≈ 114 µM)
[8]
  selectivity ratio: 1.3
[5]
  IC50: 1.6 µg/mL (≈ 5.9 µM)
[9]
  selectivity ratio: 23

## CCOc1ccc(C(=O)NC(=O)c2ccccc2O)cc1
[6]
  selectivity ratio: 17
[1]
  IC50: 17 µg/mL (≈ 59.6 µM)
[2]
  IC50: 60 µg/mL (≈ 210 µM)
[7]
  selectivity ratio: 0.28
[3]
  IC50: 0.45 µg/mL (≈ 1.58 µM)
[4]
  IC50: 4.1 µg/mL (≈ 14.4 µM)
[8]
  selectivity ratio: 4.1
[5]
  IC50: 1 µg/mL (≈ 3.51 µM)
[9]
  selectivity ratio: 37

## CCCCOc1ccc(C(=O)NC(=O)c2ccccc2O)cc1
[6]
  selectivity ratio: 50
[1]
  IC50: 13 µg/mL (≈ 41.5 µM)
[2]
  IC50: 55 µg/mL (≈ 176 µM)
[7]
  selectivity ratio: 0.23
[3]
  IC50: 0.94 µg/mL (≈ 3 µM)
[4]
  IC50: 11 µg/mL (≈ 35.1 µM)
[8]
  selectivity ratio: 1.2
[5]
  IC50: 0.26 µg/mL (≈ 0.83 µM)
[9]
  selectivity ratio: 14

## O=C(NC(=O)c1ccccc1O)c1ccc(OCc2ccccc2)cc1
[6]
  selectivity ratio: 16
[1]
  IC50: 64 µg/mL (≈ 184 µM)
[2]
  IC50: 62 µg/mL (≈ 178 µM)
[7]
  selectivity ratio: 1
[3]
  IC50: 1.5 µg/mL (≈ 4.32 µM)
[4]
  IC50: 4.4 µg/mL (≈ 12.7 µM)
[8]
  selectivity ratio: 15
[5]
  IC50: 4.1 µg/mL (≈ 11.8 µM)
[9]
  selectivity ratio: 42

## CN(C)c1ccc(C(=O)NC(=O)c2ccccc2O)cc1
[6]
  selectivity ratio: 110
[1]
  IC50: 54 µg/mL (≈ 190 µM)
[2]
  IC50: 81 µg/mL (≈ 285 µM)
[7]
  selectivity ratio: 0.66
[3]
  IC50: 18 µg/mL (≈ 63.3 µM)
[4]
  IC50: 37 µg/mL (≈ 130 µM)
[8]
  selectivity ratio: 1.4
[5]
  IC50: 0.49 µg/mL (≈ 1.72 µM)
[9]
  selectivity ratio: 3

## CCN(CC)c1ccc(C(=O)NC(=O)c2ccccc2O)cc1
[1]
  IC50: 8.2 µg/mL (≈ 26.3 µM)
[2]
  IC50: > 50 µg/mL
[3]
  IC50: 0.91 µg/mL (≈ 2.91 µM)
[4]
  IC50: 2.8 µg/mL (≈ 8.96 µM)
[5]
  IC50: 0.005 µg/mL (≈ 0.016 µM)

## O=C(NC(=O)c1ccccc1O)c1ccc(N2CCOCC2)cc1
[6]
  selectivity ratio: > 272
[1]
  IC50: > 50 µg/mL
[2]
  IC50: > 50 µg/mL
[3]
  IC50: 16 µg/mL (≈ 49 µM)
[4]
  IC50: > 50 µg/mL
[5]
  IC50: 0.18 µg/mL (≈ 0.552 µM)
[9]
  selectivity ratio: > 3.1

## O=C(CCCCCCC(=O)Nc1ccc(C(=O)NC(=O)c2ccccc2O)cc1)NO
[6]
  selectivity ratio: > 29
[1]
  IC50: > 100 µg/mL
[2]
  IC50: 65 µg/mL (≈ 152 µM)
[7]
  selectivity ratio: > 1.5
[3]
  IC50: > 100 µg/mL
[4]
  IC50: 49 µg/mL (≈ 115 µM)
[8]
  selectivity ratio: > 2.1
[5]
  IC50: 3.5 µg/mL (≈ 8.19 µM)

## CCc1ccc(C(=O)Nc2n[nH]c3ccccc23)cc1
[1]
  IC50: 8.2 µg/mL (≈ 30.9 µM)
[2]
  IC50: 8.2 µg/mL (≈ 30.9 µM)
[3]
  IC50: 3 µg/mL (≈ 11.3 µM)
[4]
  IC50: 8.9 µg/mL (≈ 33.5 µM)
[5]
  IC50: 8.5 µg/mL (≈ 32 µM)

## CCc1ccc(-c2noc(-c3ccccc3O)n2)cc1
[6]
  selectivity ratio: > 3.7
[1]
  IC50: > 100 µg/mL
[2]
  IC50: 61 µg/mL (≈ 229 µM)
[7]
  selectivity ratio: > 1.6
[4]
  IC50: 39 µg/mL (≈ 146 µM)
[8]
  selectivity ratio: > 2.6
[5]
  IC50: 27 µg/mL (≈ 101 µM)
[9]
  selectivity ratio: > 1

## Nc1nc(N)nc(Nc2ccc([As]3SCC(CO)S3)cc2)n1 (centres undefined) [MELARSOPROL]
[2]
  IC50: 0.005 µg/mL
